Test results taken from ChEMBL document CHEMBL1240400, “Comparative in vitro activities of nemonoxacin (TG-873870), a novel nonfluorinated quinolone, and other quinolones against clinical isolates” (2010).

Legend:
Format in all cases: functional
Neisseria gonorrhoeae [1] = assay: Antibacterial activity against ciprofloxacin resistant Neisseria gonorrhoeae isolates by broth dilution method
Procedure, shortened: (§1)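 Neisseria gonorrhoeae clinical isolates tested by CLSI broth microdilution in Mueller-Hinton broth with 3% lysed horse blood, inoculated from a 0.5 McFarland suspension. Plates were incubated overnight at 35°C in 5% CO2, and the MIC was read as the lowest inhibitory concentration. Quality control strains were included in each run.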

Pseudomonas aeruginosa = assay: Antibacterial activity against Pseudomonas aeruginosa by broth dilution method
Klebsiella pneumoniae = assay: Antibacterial activity against Klebsiella pneumoniae by broth dilution method
Procedure, shortened: (§2)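 Broth microdilution per CLSI in panels spanning a dilution range of each agent. Cation-adjusted Mueller-Hinton broth, final inoculum 5 × 10^5 CFU/ml from a 0.5 McFarland suspension. Incubated overnight at 35°C in ambient air, with quality control strains in each run. MIC reported; values at or below the lowest concentration tested are given as that concentration.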

Neisseria gonorrhoeae [2] = assay: Antibacterial activity against levofloxacin resistant Neisseria gonorrhoeae isolates by broth dilution method; procedure, shortened: as §1
Streptococcus pneumoniae [3] = assay: Antibacterial activity against Levofloxacin susceptible Streptococcus pneumoniae by broth dilution method
Procedure, shortened: (§3)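 Streptococcus pneumoniae clinical isolates tested by CLSI broth microdilution. A 0.5 McFarland suspension was diluted into Mueller-Hinton broth with 3% lysed horse blood, then tested against serial drug dilutions. Plates were incubated overnight at 35°C in ambient air, and the MIC was read as the lowest inhibitory concentration. Quality control strains were included in each run.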

Staphylococcus = assay: Antibacterial activity against methicillin resistant coagulase negative Staphylococcus by broth dilution method
Proteus mirabilis = assay: Antibacterial activity against Proteus mirabilis by broth dilution method
Escherichia coli [4] = assay: Antibacterial activity against ciprofloxacin susceptible Escherichia coli by broth dilution method; procedure, shortened: as §2
Streptococcus pyogenes = assay: Antibacterial activity against Streptococcus pyogenes by broth dilution method
Procedure, shortened: (§4)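 Streptococci were tested by CLSI broth microdilution in Mueller-Hinton broth with 3% lysed horse blood, seeded from a 0.5 McFarland suspension. Incubated overnight at 35°C in ambient air, with quality control strains in each run. MIC taken over a per-agent dilution range.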

[5] = system: Staphylococcus epidermidis; assay: Antibacterial activity against methicillin resistant coagulase negative Staphylococcus epidermidis by broth dilution method
Streptococcus agalactiae = assay: Antibacterial activity against Streptococcus agalactiae by broth dilution method; procedure, shortened: as §4
Enterococcus faecalis [6] = assay: Antibacterial activity against Enterococcus faecalis by broth dilution method
Enterococcus faecalis [7] = assay: Antibacterial activity against vancomycin resistant Enterococcus faecalis by broth dilution method
Staphylococcus aureus [8] = assay: Antibacterial activity against methicillin susceptible Staphylococcus aureus by broth dilution method
Enterobacter cloacae = assay: Antibacterial activity against Enterobacter cloacae by broth dilution method
Escherichia coli [9] = assay: Antibacterial activity against ciprofloxacin resistant Escherichia coli by broth dilution method
Procedure, shortened: (§5)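 Clinical isolates tested by CLSI broth microdilution in panels holding serial twofold drug dilutions in cation-adjusted Mueller-Hinton broth. Final inoculum 5 × 10^5 CFU/ml was made from a 0.5 McFarland suspension. Plates were incubated overnight at 35°C in ambient air, and the MIC was read as the lowest concentration inhibiting growth. Quality control strains were included in each run.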

Staphylococcus aureus [10] = assay: Antibacterial activity against ciprofloxacin and methicillin resistant Staphylococcus aureus by broth dilution method; procedure, shortened: as §5
Neisseria gonorrhoeae [11] = assay: Antibacterial activity against moxifloxacin resistant Neisseria gonorrhoeae isolates by broth dilution method; procedure, shortened: as §1
Staphylococcus aureus [12] = assay: Antibacterial activity against ciprofloxacin susceptible and methicillin resistant Staphylococcus aureus by broth dilution method; procedure, shortened: as §5
Streptococcus viridans = assay: Antibacterial activity against Streptococcus viridans by broth dilution method; procedure, shortened: as §4
Acinetobacter baumannii = assay: Antibacterial activity against Acinetobacter baumannii by broth dilution method; procedure, shortened: as §2
Haemophilus influenzae = assay: Antibacterial activity against Haemophilus influenzae by broth dilution method
Procedure, shortened: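 Broth microdilution per CLSI using Haemophilus Test Medium broth, seeded from a 0.5 McFarland suspension. Incubated overnight at 35°C in ambient air, with quality control strains in each run. MIC read against a tested dilution range; values at the low limit are given as the lowest concentration.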

Citrobacter freundii = assay: Antibacterial activity against Citrobacter freundii by broth dilution method; procedure, shortened: as §2
Enterococcus faecium [13] = assay: Antibacterial activity against Enterococcus faecium by broth dilution method; procedure, shortened: as §5
Enterococcus faecium [14] = assay: Antibacterial activity against vancomycin resistant Enterococcus faecium by broth dilution method; procedure, shortened: as §5
Streptococcus pneumoniae [15] = assay: Antibacterial activity against Levofloxacin resistant Streptococcus pneumoniae by broth dilution method; procedure, shortened: as §3

## C[C@H]1COc2c(N3CCN(C)CC3)c(F)cc3c(=O)c(C(=O)O)cn1c23.C[C@H]1COc2c(N3CCN(C)CC3)c(F)cc3c(=O)c(C(=O)O)cn1c23.O [LEVOFLOXACIN]
Neisseria gonorrhoeae [1]
  MIC: 2 µg/mL
Pseudomonas aeruginosa
  MIC50: 8 µg/mL
  MIC90: > 16 µg/mL
Klebsiella pneumoniae
  MIC50: 2 µg/mL
  MIC90: > 16 µg/mL
Neisseria gonorrhoeae [2]
  MIC: 1 µg/mL
Streptococcus pneumoniae [3]
  MIC50: 1 µg/mL
  MIC90: 2 µg/mL
Staphylococcus
  MIC50: 0.5 µg/mL
  MIC90: 8 µg/mL
Proteus mirabilis
  MIC50: 2 µg/mL
  MIC90: > 16 µg/mL
Escherichia coli [4]
  MIC50: 0.5 µg/mL
  MIC90: 1 µg/mL
Streptococcus pyogenes
  MIC50: 1 µg/mL
  MIC90: 2 µg/mL
[5]
  MIC50: 0.5 µg/mL
  MIC90: 8 µg/mL
Streptococcus agalactiae
  MIC50: 1 µg/mL
  MIC90: 2 µg/mL
Enterococcus faecalis [6]
  MIC50: 2 µg/mL
  MIC90: > 16 µg/mL
Enterococcus faecalis [7]
  MIC50: 2 µg/mL
Staphylococcus aureus [8]
  MIC50: 0.25 µg/mL
  MIC90: 1 µg/mL
Enterobacter cloacae
  MIC50: 2 µg/mL
  MIC90: 16 µg/mL
Escherichia coli [9]
  MIC50: > 16 µg/mL
  MIC90: > 16 µg/mL
Staphylococcus aureus [10]
  MIC50: 16 µg/mL
  MIC90: 16 µg/mL
Neisseria gonorrhoeae [11]
  MIC: 0.5 µg/mL
Staphylococcus aureus [12]
  MIC50: 0.25 µg/mL
  MIC90: 0.25 µg/mL
Streptococcus viridans
  MIC50: 1 µg/mL
  MIC90: 2 µg/mL
Acinetobacter baumannii
  MIC50: 2 µg/mL
  MIC90: 16 µg/mL
Haemophilus influenzae
  MIC50: 0.25 µg/mL
  MIC90: 8 µg/mL
Citrobacter freundii
  MIC50: 0.12 µg/mL
  MIC90: 2 µg/mL
Enterococcus faecium [13]
  MIC50: > 16 µg/mL
  MIC90: > 16 µg/mL
Enterococcus faecium [14]
  MIC: 2 µg/mL
Streptococcus pneumoniae [15]
  MIC50: 16 µg/mL
  MIC90: > 16 µg/mL
